Experimental data published in ChEMBL document CHEMBL2021927, “Synthesis and evaluation of the cytotoxicities of tetraindoles: observation that the 5-hydroxy tetraindole (SK228) induces G₂ arrest and apoptosis in human breast cancer cells” (J Med Chem, 2012).
Activity calls are given as the source filed them. The calls are words filed in the database; no cut-off is given here.

Columns and labels:
[1] = tested on: MDA-MB-231; assay: Antiproliferative activity against human MDA-MB-231 cells assessed as decrease in cell count after 72 hrs by trypan blue dye exclusion assay; assay type: functional, cell-based
Summary of the method: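 MDA-MB-231 cells seeded at 2 × 10^5 per well in 6-well plates, treated 24 h later in triplicate with compound (0.1–0.8 μM) or DMSO vehicle in 10% FBS DMEM/F12. Cells harvested by trypsinization at 24, 48 and 72 h, stained with 0.4% trypan blue and counted on a hemocytometer; three independent experiments.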

[2] = tested on: MDA-MB-468; assay: Growth inhibition of human MDA-MB-468 cells after 48 hrs by MTT assay; assay type: functional, cell-based; conditions: MDA-MB-468, 48 h
[3] = tested on: SW480; assay: Growth inhibition of human SW480 cells after 48 hrs by MTT assay; assay type: functional, cell-based; conditions: SW480, 48 h
[4] = tested on: SW48; assay: Growth inhibition of human SW48 cells after 48 hrs by MTT assay; assay type: functional, cell-based; conditions: SW48, 48 h
[5] = Growth inhibition of human Detroit 551 cells at 20 uM after 48 hrs by MTT assay; assay type: cell-based; conditions: read-out: GI
Summary of the method: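 MTT viability assay with 48 h exposure at a single 20 μM concentration. Result given as percent inhibition of cell growth; n = 3.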

[6] = tested on: MDA-MB-361; assay: Selectivity ratio of IC50 for human MT10 cells to IC50 for human MDA-MB-361 cells
Summary of the method: (§1)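 Ratio of the IC50 in normal M10 cells to the IC50 in each cancer line. […] The paper reports the fold difference as the normal-cell to tumour-cell IC50 ratio.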

[7] = tested on: MDA-MB-468; assay: Selectivity ratio of IC50 for human MT10 cells to IC50 for human MDA-MB-468 cells; summary of the method: as §1
[8] = Selectivity ratio of IC50 for human MT10 cells to IC50 for human SW620 cells; assay type: ADME, cell-based, SW-620; conditions: MT10 cells and SW620 cells; summary of the method: as §1
[9] = Selectivity ratio of IC50 for human MT10 cells to IC50 for human U87MG cells; assay type: ADME, cell-based, U-87MG ATCC; conditions: MT10 cells and U87MG cells, read-out: Ratio IC50; summary of the method: as §1
[10] = tested on: MDA-MB-361; assay: Selectivity ratio of IC50 for human Detroit 551 cells to IC50 for human MDA-MB-361 cells
[11] = tested on: MDA-MB-468; assay: Selectivity ratio of IC50 for human Detroit 551 cells to IC50 for human MDA-MB-468 cells
[12] = tested on: SW48; assay: Selectivity ratio of IC50 for human Detroit 551 cells to IC50 for human SW48 cells
[13] = tested on: MCF7; assay: Selectivity ratio of IC50 for human Detroit 551 cells to IC50 for human MCF7 cells
[14] = tested on: MDA-MB-231; assay: Cell cycle arrest in human MDA-MB-231 cells at accumulation at G1 phase at 0.8 uM after 24 hrs by propidium iodide staining-based flow cytometric analysis (reference value: 48%); assay type: functional
[15] = tested on: MDA-MB-231; assay: Cell cycle arrest in human MDA-MB-231 cells at accumulation at G1 phase at 0.8 uM after 48 hrs by propidium iodide staining-based flow cytometric analysis (reference value: 45%); assay type: functional
[16] = tested on: MDA-MB-231; assay: Increase in cyclin B1 expression in human MDA-MB-231 cells after 24 hrs by Western blot analysis; assay type: functional, cell-based
Summary of the method: (§2)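 MDA-MB-231 cells treated with 0.2, 0.4 or 0.8 μM for 24 and 48 h. Attached and floating cells were lysed in RIPA-type buffer with protease inhibitors, and protein was quantified by BCA. Equal protein was run on 10%/15% SDS-PAGE and transferred to nitrocellulose. Blots were probed 1 h at room temperature for phospho-cdc2, cyclin B1, caspase-3, bak/bcl-2 or actin loading control, with HRP secondary and ECL detection.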

[17] = tested on: MDA-MB-231; assay: Decrease in cyclin B1 expression in human MDA-MB-231 cells at 0.8 uM after 48 hrs by Western blot analysis; assay type: functional, cell-based; summary of the method: as §2
[18] = tested on: MDA-MB-231; assay: Induction of apoptosis in human MDA-MB-231 cells assessed as bak protein level after 24 hrs by Western blot analysis; assay type: functional, cell-based; summary of the method: as §2
[19] = tested on: MDA-MB-231; assay: Induction of apoptosis in human MDA-MB-231 cells assessed as bak protein level after 48 hrs by Western blot analysis; assay type: functional, cell-based; summary of the method: as §2
[20] = tested on: MDA-MB-231; assay: Induction of apoptosis in human MDA-MB-231 cells assessed as PARP cleavage after 24 to 48 hrs by Western blot analysis; assay type: functional, cell-based

Oc1ccc2[nH]cc(C(c3ccc(C(c4c[nH]c5ccc(O)cc45)c4c[nH]c5ccc(O)cc45)cc3)c3c[nH]c4ccc(O)cc34)c2c1
Activity [1]: Dose-dependent effect | IC50 [2]: 830 nM | IC50 [3]: 370 nM | IC50 [4]: 880 nM | inhibition at 48 h, 20 µM [5]: 47% | Ratio IC50 [6]: 2.8 | Ratio IC50 [7]: 7 | selectivity ratio [8]: 5.9 | selectivity ratio [9]: 2 | Ratio IC50 [10]: > 9.7 | Ratio IC50 [11]: > 24 | Ratio IC50 [12]: > 22.7 | Ratio IC50 [13]: > 22.7 | Activity [14]: 31% | Activity [15]: 25% | Activity [16]: Dose-dependent effect | Activity [17]: Active | Activity [18]: Active | Activity [19]: Active | Activity [20]: Dose-dependent effect
